pIC50: −log10 of the molar value. The source made the active and inactive calls. The rule behind the calls is not given here.
Assays:
Rattus norvegicus [1] = test: Antineuropathic pain activity in rat spinal nerve ligation model assessed as effect on mechanical allodynia by measuring frequency of paw withdrawal at 100 mg/kg, po measured up to 3 hrs; assay type: functional, organism-based
Summary of the method: (§1)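 Rats with spinal nerve ligation neuropathic injury, dosed orally at 100 mg/kg (n = 3–6 per group). Allodynia tested before injury, before dosing (post-injury day 14), and 1, 3 and 5 h after dosing. Values compared with pre-administration values by paired t-test, P < 0.05.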

[2] = molecular target: T1, 5-hydroxytryptamine receptor 6 (Homo sapiens, UniProt P50406); test: Antagonist activity at human 5-HT6R expressed in human HeLa cells assessed as inhibition of 5-HT-induced cAMP levels pre-treated for 10 mins before 30 mins stimulation with 5-HT by D2-dye based HTRF assay; assay type: functional, cell-based
T1 sequence (P50406 whole entry): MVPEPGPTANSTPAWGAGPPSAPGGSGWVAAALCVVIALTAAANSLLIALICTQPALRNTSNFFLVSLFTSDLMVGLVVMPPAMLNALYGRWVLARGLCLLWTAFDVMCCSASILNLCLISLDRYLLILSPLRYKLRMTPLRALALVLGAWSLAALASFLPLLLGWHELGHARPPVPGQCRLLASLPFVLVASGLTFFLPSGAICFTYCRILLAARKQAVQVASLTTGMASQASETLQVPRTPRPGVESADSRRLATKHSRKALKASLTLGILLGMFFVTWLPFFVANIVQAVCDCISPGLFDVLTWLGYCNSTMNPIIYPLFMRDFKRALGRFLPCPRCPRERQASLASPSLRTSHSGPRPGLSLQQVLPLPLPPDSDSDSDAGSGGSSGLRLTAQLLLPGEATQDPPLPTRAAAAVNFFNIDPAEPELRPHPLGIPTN
Summary of the method: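 HeLa cells stably expressing human 5-HT6 receptor, kept at 37°C in 5% CO2/95% air, suspended in PBS with 2 mM IBMX. Compound pretreatment 10 min, then 100 nM 5-HT stimulation 30 min. d2-labelled cAMP and cryptate-labelled anti-cAMP antibody added, 1 h at room temperature. Fluorescence read at 314 nm excitation, 668 and 620 nm emission.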

[3] = molecular target: T1, 5-hydroxytryptamine receptor 6; test: Inhibition of ligand binding to human 5-HT6R at 10 uM relative to control
CYP2D6 = CYP2D6 (Homo sapiens, UniProt P10635); test: Inhibition of recombinant human CYP2D6 expressed in baculosomes assessed as remaining activity at 10 uM preincubated for 10 mins followed by Vivid substrate addition in presence of NADP+ by fluorescence assay relative to […]; assay type: ADME; conditions: probe Vivid substrate, read-out: Activity
Chain of CYP2D6 (P10635 whole entry): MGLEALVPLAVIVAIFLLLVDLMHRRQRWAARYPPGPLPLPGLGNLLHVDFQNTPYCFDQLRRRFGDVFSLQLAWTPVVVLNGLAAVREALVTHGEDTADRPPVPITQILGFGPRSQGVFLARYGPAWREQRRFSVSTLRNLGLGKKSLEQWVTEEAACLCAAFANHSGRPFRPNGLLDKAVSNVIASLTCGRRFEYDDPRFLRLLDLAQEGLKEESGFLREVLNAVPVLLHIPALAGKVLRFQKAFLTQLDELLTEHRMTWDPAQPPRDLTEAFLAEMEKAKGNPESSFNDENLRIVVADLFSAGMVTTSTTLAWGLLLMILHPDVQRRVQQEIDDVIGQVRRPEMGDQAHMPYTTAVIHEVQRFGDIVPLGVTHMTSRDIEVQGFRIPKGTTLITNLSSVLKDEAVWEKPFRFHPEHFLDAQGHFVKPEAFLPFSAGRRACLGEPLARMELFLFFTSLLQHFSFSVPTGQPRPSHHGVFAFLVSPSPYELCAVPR
Summary of the method: (§2)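 Remaining percent CYP activity measured at 10 µM test concentration. Values are means ± SD of triplicate experiments.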

CYP3A4 = CYP3A4 (Homo sapiens, UniProt P08684); test: Inhibition of recombinant human CYP3A4 expressed in baculosomes assessed as remaining activity at 10 uM preincubated for 10 mins followed by Vivid CYP450 substrate addition in presence of NADP+ by fluorescence assay relative to ketoconazole; assay type: ADME; conditions: probe Vivid CYP450 substrate, read-out: Activity; summary of the method: as §2
Chain of CYP3A4 (P08684 whole entry): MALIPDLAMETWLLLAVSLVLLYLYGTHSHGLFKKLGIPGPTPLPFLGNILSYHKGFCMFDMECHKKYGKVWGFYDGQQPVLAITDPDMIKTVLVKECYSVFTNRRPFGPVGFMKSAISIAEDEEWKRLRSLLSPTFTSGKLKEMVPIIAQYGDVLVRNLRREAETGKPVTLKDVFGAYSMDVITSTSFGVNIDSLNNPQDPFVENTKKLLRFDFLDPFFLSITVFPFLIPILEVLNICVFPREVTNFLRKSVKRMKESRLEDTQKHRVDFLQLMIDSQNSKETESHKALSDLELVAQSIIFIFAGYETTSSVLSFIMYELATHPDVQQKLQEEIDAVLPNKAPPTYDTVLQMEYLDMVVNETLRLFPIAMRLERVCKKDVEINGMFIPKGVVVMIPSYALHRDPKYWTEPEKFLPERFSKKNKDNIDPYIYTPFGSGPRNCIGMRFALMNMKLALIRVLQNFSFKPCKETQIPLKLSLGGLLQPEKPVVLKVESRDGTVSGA

Rattus norvegicus [4] = test: Antineuropathic pain activity in rat spinal nerve ligation model assessed as effect on cold allodynia by measuring paw withdrawal response at 100 mg/kg, po measured up to 5 hrs; assay type: functional, organism-based; summary of the method: as §1
[5] = molecular target: Voltage-gated inwardly rectifying potassium channel KCNH2 (Homo sapiens, UniProt Q12809); test: Inhibition of human ERG expressed in CHOK1 cells by patch clamp method
Chain of Voltage-gated inwardly rectifying potassium channel KCNH2 (Q12809 whole entry): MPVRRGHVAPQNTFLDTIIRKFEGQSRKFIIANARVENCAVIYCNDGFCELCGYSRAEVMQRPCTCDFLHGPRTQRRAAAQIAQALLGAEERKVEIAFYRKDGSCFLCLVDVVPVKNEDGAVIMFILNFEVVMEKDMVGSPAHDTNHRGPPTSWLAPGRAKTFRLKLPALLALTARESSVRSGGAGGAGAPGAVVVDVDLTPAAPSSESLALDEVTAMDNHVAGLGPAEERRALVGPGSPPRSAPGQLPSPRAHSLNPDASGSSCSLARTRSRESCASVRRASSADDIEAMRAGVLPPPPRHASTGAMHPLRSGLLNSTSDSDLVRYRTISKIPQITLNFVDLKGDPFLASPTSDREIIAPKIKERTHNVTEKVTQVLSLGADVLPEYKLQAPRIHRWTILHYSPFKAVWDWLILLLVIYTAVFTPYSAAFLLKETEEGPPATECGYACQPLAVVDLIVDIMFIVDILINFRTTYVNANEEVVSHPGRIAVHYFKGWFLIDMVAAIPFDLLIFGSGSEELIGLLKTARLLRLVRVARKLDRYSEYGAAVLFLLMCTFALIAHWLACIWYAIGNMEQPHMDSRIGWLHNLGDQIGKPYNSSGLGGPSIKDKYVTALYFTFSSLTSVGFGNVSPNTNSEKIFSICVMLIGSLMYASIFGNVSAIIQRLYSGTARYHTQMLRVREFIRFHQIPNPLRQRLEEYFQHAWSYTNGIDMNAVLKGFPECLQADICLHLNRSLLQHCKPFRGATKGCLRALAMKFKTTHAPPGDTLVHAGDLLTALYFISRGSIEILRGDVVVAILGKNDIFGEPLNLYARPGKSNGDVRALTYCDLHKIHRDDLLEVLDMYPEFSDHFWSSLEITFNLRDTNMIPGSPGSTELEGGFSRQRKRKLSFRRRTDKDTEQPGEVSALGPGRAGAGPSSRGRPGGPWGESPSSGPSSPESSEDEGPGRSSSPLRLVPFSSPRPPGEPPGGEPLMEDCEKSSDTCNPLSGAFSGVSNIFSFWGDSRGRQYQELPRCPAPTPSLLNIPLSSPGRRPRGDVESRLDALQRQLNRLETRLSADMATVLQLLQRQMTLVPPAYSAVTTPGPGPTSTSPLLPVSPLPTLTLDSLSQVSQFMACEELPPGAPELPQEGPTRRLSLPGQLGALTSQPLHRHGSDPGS

CYP2C9 = CYP2C9 (Homo sapiens, UniProt P08684); test: Inhibition of recombinant human CYP2C9 expressed in baculosomes assessed as remaining activity at 10 uM preincubated for 10 mins followed by Vivid CYP450 substrate addition in presence of NADP+ by fluorescence assay relative to miconazole; assay type: ADME; conditions: probe Vivid CYP450 substrate, read-out: Activity; summary of the method: as §2
Chain of CYP2C9 (P08684 whole entry): as the sequence (P08684 whole entry) above

Rattus norvegicus [6] = test: Poteny index, ratio of gabapentin to test compound antineuropathic pain activity in rat spinal nerve ligation model assessed as effect on mechanical allodynia by measuring frequency of paw withdrawal at 100 mg/kg, po; assay type: functional

`CC(C)Cc1cc(CNS(=O)(=O)c2cccc3cccnc23)nn1-c1ccccc1` was tested, and the Activity (Rattus norvegicus [1]) was “Active”, the pIC50 [2] was 5.85 and the inhibition [3] was 106%. The activity at 10 µM (CYP2D6) was 119%, the activity at 10 µM (CYP3A4) was 52.2% and the Activity (Rattus norvegicus [4]) was “inactive”.
`CC(C)Cc1cc(CNS(=O)(=O)c2cccc3ccccc23)nn1-c1ccccc1` showed a pIC50 [2] of 5.61 and an inhibition [3] of 77.7%.
With `O=C1c2[nH]nc(NS(=O)(=O)c3ccc4ccccc4c3)c2CCN1CC1CCNCC1` the pIC50 [2] was 6.51 and the inhibition [3] was 94.1%.
In the case of `CC(C)Cc1cc(CNS(=O)(=O)c2c(Cl)cccc2Cl)nn1-c1ccccc1`, the pIC50 [2] was 5.25 and the inhibition [3] was 59.4%.
Work on `CC(C)Cc1cc(CNS(=O)(=O)Cc2cccc3ccccc23)nn1-c1ccc(F)cc1` yielded an inhibition [3] of 36.1%.
For `CC(C)Cc1cc(CNS(=O)(=O)c2ccccc2)nn1-c1ccccc1`, the inhibition [3] was 11.3%.
In the case of `CC(C)Cc1cc(CNS(=O)(=O)c2cccc(Cl)c2)nn1-c1ccccc1`, the pIC50 [2] was 4.96 and the inhibition [3] was 40.8%.
With `CC(C)Cc1cc(CNS(=O)(=O)c2cccc3cccnc23)nn1-c1ccc(F)cc1` the Activity (Rattus norvegicus [1]) was “Active”, the pIC50 [2] was 5.75 and the inhibition [3] was 93.4%. It also gave a pIC50 [5] of 5.80, an activity at 10 µM (CYP2D6) of 64.8% and an activity at 10 µM (CYP2C9) of 3.87%. The activity at 10 µM (CYP3A4) was 34.5%, the Ratio (Rattus norvegicus [6]) was 60 and the Activity (Rattus norvegicus [4]) was “inactive”.
Compound `CC(C)Cc1cc(CNS(=O)(=O)c2cccc(F)c2)nn1-c1ccccc1` has an inhibition [3] of 19.5%.
In the case of `CC(C)Cc1cc(CNS(=O)(=O)c2ccc(C(C)(C)C)cc2)nn1-c1ccccc1`, the pIC50 [2] was 5.06 and the inhibition [3] was 51.1%.
For `CC(C)Cc1cc(CNS(=O)(=O)Cc2cccc3ccccc23)nn1-c1ccccc1`, the inhibition [3] was 28.7%.
For `Cc1c(Cl)cccc1S(=O)(=O)NCc1cc(CC(C)C)n(-c2ccccc2)n1`, the pIC50 [2] was 5.40 and the inhibition [3] was 72.3%.
For `NCC1(CC(=O)O)CCCCC1`, the Activity (Rattus norvegicus [1]) was “Active”.
With `CC(C)Cc1cc(CNS(=O)(=O)c2ccc3ccccc3c2)nn1-c1ccccc1` the pIC50 [2] was 5.48 and the inhibition [3] was 67.8%.

Source: ChEMBL document CHEMBL4052782, “Neuropathic pain-alleviating effects of pyrazole-conjugated arylsulfonamides as 5-HT6 receptor antagonists” (Bioorg Med Chem Lett, 2017)
